We go through 2 compounds from ChEMBL document CHEMBL1122371, “Inhibition of renin by angiotensinogen peptide fragments containing the hydroxy amino acid residue 5-amino-3-hydroxy-7-methyloctanoic acid” (J Med Chem, 1983).

The target in experiment [1] is Renin (Sus scrofa). The experiment in a line: Inhibitory activity against hog kidney renin (Non-competitive inhibition).
The target of experiment [2] is T1, Renin (Homo sapiens, UniProt P00797).
T1 sequence (P00797 whole entry): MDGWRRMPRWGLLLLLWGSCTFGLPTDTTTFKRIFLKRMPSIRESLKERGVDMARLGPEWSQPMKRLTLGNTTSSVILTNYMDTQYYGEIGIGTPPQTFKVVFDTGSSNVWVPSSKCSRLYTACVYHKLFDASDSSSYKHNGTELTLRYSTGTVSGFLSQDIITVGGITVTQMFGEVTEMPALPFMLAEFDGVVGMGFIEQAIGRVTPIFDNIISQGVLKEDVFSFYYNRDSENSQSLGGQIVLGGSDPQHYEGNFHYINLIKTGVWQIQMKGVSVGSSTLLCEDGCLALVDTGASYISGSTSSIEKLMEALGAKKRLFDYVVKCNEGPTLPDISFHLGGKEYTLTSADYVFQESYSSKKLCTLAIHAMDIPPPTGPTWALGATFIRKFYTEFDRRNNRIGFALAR
The experiment in a line: Inhibitory activity against human amniotic renin (competitive inhibition). Put shortly:
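Angiotensin I generation is reported as nmol/unit enzyme/min for hog kidney renin and nmol/mL/h for human amniotic renin. Points are means of three determinations. Lines are fitted by linear regression, and Ki is the −[I] at their intersection.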

SMILES strings stand for the structures.

What is called Ki is a measure of affinity in units of concentration, obtained from inhibition or displacement.

For the compound `COC(=O)[C@H](Cc1ccccc1)NC(=O)[C@@H](NC(=O)CC(O)CC(N)CC(C)C)C(C)C` (some centres undefined), the inhibition constant Ki amounted to 170 µM in experiment [1] and 95 µM in experiment [2].
For the compound `COC(=O)[C@@H](Cc1ccccc1)NC(=O)[C@H](NC(=O)CC(O)CC(N)CC(C)C)C(C)C` (some centres undefined), the Ki in experiment [1] came out at 1180 µM; in experiment [2] it was 1600 µM.
